The text below walks through data of ChEMBL document CHEMBL5674883, “The Heterochromatin Landscape in Migrating Cells and the Importance of H3K27me3 for Associated Transcriptome Alterations” (Cells, 2018).

Each structure is given as a SMILES string.

What all share (assay type): cell-based
Assay [1] deals with Histone-lysine N-methyltransferase EZH2 (Mus musculus) (UniProt Q61188). The assay can be described thus: Inhibition of EZH2 in mouse B16-F1 migrating cells assessed as fold change in H3K27me3-dependent regulated Ccno-mRNA expression at 3 uM measured by ChIP-seq analysis relative to control cells. The method in brief:
(§1)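 Confluent B16-F1 cells on fibronectin-coated plates were scratched at multiple sites, washed once with DMEM and left to migrate 3 h in growth medium (37 °C, 7% CO2); unscratched cells served as control. GSK343 (3 µM) was added 3 h before lysis. Poly A mRNA was sequenced (RNA-seq), with 5 replicates for untreated and 3 for treated cells. Differential expression was called by linear model with batch correction, at FDR <0.05 and fold change ≥1.3.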

The target is the same in assay [2]. The assay can be described thus: Inhibition of EZH2 in mouse B16-F1 migrating cells assessed as fold change in H3K27me3-dependent regulated Ddit4-mRNA expression at 3 uM measured by […] analysis relative to control cells. The method, boiled down:
as §1

Assay [3] shares this target. In words: Inhibition of EZH2 in mouse B16-F1 migrating cells assessed as fold change in H3K27me3-independent regulated Fam214b-mRNA expression at 3 uM measured by […] analysis relative to control cells. The method in brief: as §1
For assay [4] the target is unchanged. The assay can be described thus: Inhibition of EZH2 in mouse B16-F1 migrating cells assessed as fold change in H3K27me3-independent regulated Dusp10-mRNA expression at 3 uM measured by […] analysis relative to control cells. The method in brief:
as §1

For assay [5] the target is unchanged. The assay can be described thus: Inhibition of EZH2 in mouse B16-F1 migrating cells assessed as fold change in H3K27me3-buffered regulated Gm28989-mRNA expression at 3 uM measured by […] analysis relative to control cells. The method, boiled down:
(§2)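 Confluent B16-F1 cells on fibronectin-coated plates, cultured at 37 °C and 7% CO2, were scratched at multiple sites to induce migration. They were then held 3 h in growth medium containing 3 µM GSK343, with the inhibitor added 3 h before lysis. Unscratched cells served as controls. Poly A mRNA was analysed by RNA-seq (n=3 GSK343, n=5 controls). Linear models removed batch effects, and buffered genes were those altered only under GSK343 (FDR <0.05, fold change >1.3).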

Assay [6] has the same target. The assay can be described thus: Inhibition of EZH2 in mouse B16-F1 migrating cells assessed as fold change in H3K27me3-buffered regulated 1700027J19Rik-mRNA expression at 3 uM measured by […] analysis relative to control cells. The method, boiled down: as §2
For assay [7] the target is unchanged. The assay can be described thus: Inhibition of EZH2 in mouse B16-F1 migrating cells assessed as fold change in H3K27me3-buffered regulated Rap2a-mRNA expression at 3 uM measured by […] analysis relative to control cells. The method in brief: as §2
Assay [8] shares this target. In words: Inhibition of EZH2 in mouse B16-F1 migrating cells assessed as fold change in H3K27me3-buffered regulated Aldoa-mRNA expression at 3 uM measured by […] analysis relative to control cells. The method in brief: as §2
The target is the same in assay [9]. In words: Inhibition of EZH2 in mouse B16-F1 migrating cells assessed as fold change in H3K27me3-buffered regulated Pltp-mRNA expression at 3 uM measured by […] analysis relative to control cells. The method in brief:
as §2

The target is the same in assay [10]. The assay can be described thus: Inhibition of EZH2 in mouse B16-F1 migrating cells assessed as fold change in H3K27me3-buffered regulated Map3k20-mRNA expression at 3 uM measured by ChIP-seq analysis relative to control cells. The method, boiled down: as §2
For assay [11] the target is unchanged. In words: Inhibition of EZH2 in mouse B16-F1 migrating cells assessed as fold change in H3K27me3-buffered regulated Rbl1-mRNA expression at 3 uM measured by […] analysis relative to control cells. The method, boiled down: as §2
Assay [12] has the same target. In words: Inhibition of EZH2 in mouse B16-F1 migrating cells assessed as fold change in H3K27me3-buffered regulated Ccdc126-mRNA expression at 3 uM measured by […] analysis relative to control cells. The method, boiled down:
as §2

For assay [13] the target is unchanged. In words: Inhibition of EZH2 in mouse B16-F1 migrating cells assessed as fold change in H3K27me3-buffered regulated Map3k1-mRNA expression at 3 uM measured by […] analysis relative to control cells. The method, boiled down: as §2
For assay [14] the target is unchanged. In words: Inhibition of EZH2 in mouse B16-F1 migrating cells assessed as fold change in H3K27me3-buffered regulated Rhbdf2-mRNA expression at 3 uM measured by […] analysis relative to control cells. The method in brief: as §2
Assay [15] deals with T1, RNA polymerase II (Mus musculus) (UniProt P08775+Q8CFI7+P97760+A0A3Q4L2S8+Q80UW8+P61219+P62488+Q923G2+P60898+O08740+Q63871+P62876). In words: Inhibition of RNA polymerase II in mouse B16-F1 migrating cells assessed as fold change in Ikzf4-RNA stability at 0.1 mM measured by ChIP-seq analysis relative to control cells.
Assay [16] addresses T1, RNA polymerase II (Mus musculus). The assay can be described thus: Inhibition of RNA polymerase II in mouse B16-F1 migrating cells assessed as fold change in Mapre3-RNA stability at 0.1 mM measured by ChIP-seq analysis relative to control cells.
Assay [17] has the same target. The assay can be described thus: Inhibition of RNA polymerase II in mouse B16-F1 migrating cells assessed as fold change in Ndrg1-RNA stability at 0.1 mM measured by ChIP-seq analysis relative to control cells.
The target is the same in assay [18]. The assay can be described thus: Inhibition of RNA polymerase II in mouse B16-F1 migrating cells assessed as fold change in Rpl27-RNA stability at 0.1 mM measured by […] analysis relative to control cells.
The target is the same in assay [19]. The assay can be described thus: Inhibition of RNA polymerase II in mouse B16-F1 migrating cells assessed as fold change in G6pc3-RNA stability at 0.1 mM measured by ChIP-seq analysis relative to control cells. The method in brief: (§3)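 Mouse B16-F1 melanoma cells grown to confluence on fibronectin in DMEM/10% FCS at 37 °C, 7% CO2. Migration induced by multiple scratches and 3 h incubation; unscratched controls. DRB 0.1 mM added 3 h before lysis. RNA from poly A-selected mRNA was sequenced (RNA-seq, three replicates per DRB group). Fold change computed for DRB-treated migrating vs DRB-treated control cells; cutoffs fold change >1.3, FDR <0.05.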

For assay [20] the target is unchanged. The assay can be described thus: Inhibition of RNA polymerase II in mouse B16-F1 migrating cells assessed as fold change in Uba52-RNA stability at 0.1 mM measured by […] analysis relative to control cells.
Assay [21] shares this target. The assay can be described thus: Inhibition of RNA polymerase II in mouse B16-F1 migrating cells assessed as fold change in Kdelr1-RNA stability at 0.1 mM measured by ChIP-seq analysis relative to control cells. The method in brief:
as §3

The target is the same in assay [22]. In words: Inhibition of RNA polymerase II in mouse B16-F1 migrating cells assessed as fold change in Crbn-RNA stability at 0.1 mM measured by ChIP-seq analysis relative to control cells.
Assay [23] has the same target. The assay can be described thus: Inhibition of RNA polymerase II in mouse B16-F1 migrating cells assessed as fold change in Gria4-RNA stability at 0.1 mM measured by ChIP-seq analysis relative to control cells.
Assay [24] has the same target. The assay can be described thus: Inhibition of RNA polymerase II in mouse B16-F1 migrating cells assessed as fold change in Orc4-RNA stability at 0.1 mM measured by […] analysis relative to control cells.

Chain of Histone-lysine N-methyltransferase EZH2 (Mus musculus) (Q61188 whole entry): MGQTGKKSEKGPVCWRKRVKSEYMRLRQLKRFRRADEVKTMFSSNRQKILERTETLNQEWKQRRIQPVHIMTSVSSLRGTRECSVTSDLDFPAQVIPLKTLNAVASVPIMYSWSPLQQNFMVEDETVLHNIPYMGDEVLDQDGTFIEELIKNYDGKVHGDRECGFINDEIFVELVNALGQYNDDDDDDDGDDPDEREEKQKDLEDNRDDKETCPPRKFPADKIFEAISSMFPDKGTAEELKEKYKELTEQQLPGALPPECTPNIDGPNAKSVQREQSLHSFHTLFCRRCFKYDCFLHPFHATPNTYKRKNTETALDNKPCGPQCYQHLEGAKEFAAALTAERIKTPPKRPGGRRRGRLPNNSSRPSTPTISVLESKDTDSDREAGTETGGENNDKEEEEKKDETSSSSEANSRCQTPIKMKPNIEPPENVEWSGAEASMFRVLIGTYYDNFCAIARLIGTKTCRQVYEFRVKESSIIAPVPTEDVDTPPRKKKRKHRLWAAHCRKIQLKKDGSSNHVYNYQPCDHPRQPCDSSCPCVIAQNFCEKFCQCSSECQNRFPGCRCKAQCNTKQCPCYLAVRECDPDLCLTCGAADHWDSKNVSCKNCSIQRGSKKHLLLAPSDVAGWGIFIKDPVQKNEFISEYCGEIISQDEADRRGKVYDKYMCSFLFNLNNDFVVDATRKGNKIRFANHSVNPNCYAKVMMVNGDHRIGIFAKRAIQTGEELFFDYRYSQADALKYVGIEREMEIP

Turning to `CCCc1cc(C)[nH]c(=O)c1CNC(=O)c1cc(-c2ccnc(N3CCN(C)CC3)c2)cc2c1cnn2C(C)C`, the log2FC was 1.02 in assay [1]; -0.53 in assay [2]; 0.53 in assay [3]; 0.57 in assay [4]; 1.08 in assay [5]; 0.73 in assay [6]. The log2FC in assay [7] is 0.56; in assay [8] it was 0.42; in assay [9], 0.39; in [10], -0.41; in [11], -0.43; in [12], -0.49. The log2FC in assay [13] was -0.53; in assay [14] it was -0.57.
Consider `OC[C@H]1O[C@@H](n2cnc3cc(Cl)c(Cl)cc32)[C@H](O)[C@@H]1O`, for which the log2FC in assay [15] came to 0.93; in assay [16] it was 0.77; in assay [17] it was 0.7; in assay [18] it was 0.51; in [19] it was 0.51; in assay [20], 0.49. In addition, the log2FC in [21] was 0.4; in [22], -0.45; in [23], -0.5; in assay [24], -0.54.
